# CRFBP-R2 block: blocks CRF-induced signaling of the CRF-BP/CRF-R2 complex; HEK293 CRF-R2/CRF-BP, CRF-induced calcium fluorescence; inhibition, % at 11.8 µM; 0.59% of 350,000 active; AID 588475;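 active = inhibition of the ligand-induced calcium signal above about 50% at the single tested concentration, limit read from the data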
# VIM-2 inhibitor: blocks Pseudomonas aeruginosa VIM-2 metallo-beta-lactamase | purified VIM-2, nitrocefin hydrolysis, epi-absorbance fluorescence | inhibition, % at 5.6 µM | 0.89% of 290,000 active | AID 1527;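 active = inhibition above the mean of all tested compounds plus 3 SD, cutoff set per screening run, cut at about 7.5% in these data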;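 also: red hydrolysis product quenches plate fluorescence so inhibitors raise well fluorescence; 0% = enzyme with DMSO and 100% = DMSO without enzyme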
# zfTRPN1 agonist: zebrafish TRPN1 (NompC) channel agonism; HEK293 zebrafish TRPN1-YFP, Fluo-8 calcium fluorescence; 100% = response to 87 µM carbachol; activation, % at 3 µM; 0.18% of 220,000 active;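 active = activation above its plate's cutoff, the mean activation of test wells on that plate plus 3 SD, cut at about 19% in these data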;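 also: 0% = DMSO alone and 100% = 87 µM carbachol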
#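 Material: zebrafish TRPN1-YFP in HEK293 cells; Doses: single test compound dose, 3 µM nominal, 0.3% DMSO; Timing: dye loading 1 h at 37 °C, then 30 min room temperature; Technique: intracellular calcium fluorescence with Fluo-8; Benchmarks: high carbachol 87 µM, low DMSO alone.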
# TRPML3 ag: agonists of human TRPML3 channel | Q8TDD5 | 0.29% of 220,000 active | HEK293 TRPML3-YFP, Fluo-8 calcium fluorescence; 100% = the carbachol control signal | activation, % at 3 µM | AID 1448;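 active = activation above its plate's cutoff, the mean activation of the plate's test wells plus 3 SD, cut at about 12% in these data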;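 also: 0% = DMSO only wells and 100% = carbachol wells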
# Target sequence (Q8TDD5 whole entry, looked up): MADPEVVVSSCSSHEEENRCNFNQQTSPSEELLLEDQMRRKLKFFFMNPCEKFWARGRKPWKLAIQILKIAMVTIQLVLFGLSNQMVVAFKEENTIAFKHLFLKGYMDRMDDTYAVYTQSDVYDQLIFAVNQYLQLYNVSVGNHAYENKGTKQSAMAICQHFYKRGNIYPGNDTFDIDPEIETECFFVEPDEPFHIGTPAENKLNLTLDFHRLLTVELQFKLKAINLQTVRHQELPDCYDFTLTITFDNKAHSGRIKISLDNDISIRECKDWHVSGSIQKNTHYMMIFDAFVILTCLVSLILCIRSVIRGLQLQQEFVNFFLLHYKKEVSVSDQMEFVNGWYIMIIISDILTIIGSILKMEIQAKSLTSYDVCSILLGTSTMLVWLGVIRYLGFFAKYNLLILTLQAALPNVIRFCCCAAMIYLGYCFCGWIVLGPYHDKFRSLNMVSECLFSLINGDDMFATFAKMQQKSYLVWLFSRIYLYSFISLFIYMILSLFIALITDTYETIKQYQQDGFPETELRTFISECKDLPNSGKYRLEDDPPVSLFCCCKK
#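 Test system: HEK293 cells stably carrying human TRPML3-YFP; Doses: single dose, 3 µM final nominal compound, 0.3% DMSO final; Schedule: dye loading 1 h 37 °C then 30 min ambient, 125 s read; Technique: Fluo-8 calcium fluorescence; Benchmarks: high control carbachol 87 µM, low control DMSO.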
# IMP-1 inh: blocks Pseudomonas aeruginosa IMP-1 metallo-beta-lactamase. purified IMP-1, nitrocefin hydrolysis, epi-absorbance fluorescence. inhibition, % at 5.6 µM. 0.45% of 290,000 active. AID 1556;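 active = inhibition above the mean plus 3 SD of all compounds in the same screening run, cut at about 4.5% in these data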;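 also: 0% = IMP-1 with DMSO and 100% = DMSO wells lacking enzyme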
#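 System – purified recombinant IMP-1 beta-lactamase · Input – IMP-1 dispensed at 0.2 nM · Timing – 15 min preincubation plus 25 min reaction at 25 °C · Signal – Epi-absorbance fluorescence, 480 nm excitation, 530 nm emission · Measure – percent IMP-1 inhibition derived from blank-referenced optical density · Controls – Enzyme-plus-DMSO low control, enzyme-free DMSO high control · Replication – singlicate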
# CRFR2-BP ag: CRF-BP/CRF-R2 complex agonism | HEK293 CRF-R2/CRF-BP, calcium dye fluorescence (FLIPR); percent of saturating CRF peptide response | activation, % at 13.2 µM | 0.46% of 350,000 active;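 active = activation of at least 50%, plus an integration ratio under a set limit after plate pattern correction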;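 also: plate controls were neutral control wells without compound for no effect and CRF at EC100 for full effect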
# Starred values were filed as active, the others as inactive; / = not tested or not shown. Most compounds without a hit are left out; they make up all but 2.1% or so of the library.
SMILES,CRFBP-R2 block,VIM-2 inhibitor,zfTRPN1 agonist,TRPML3 ag,IMP-1 inh,CRFR2-BP ag
COc1cccc(CN2CCC(Oc3ccc(C(=O)NCc4ccccn4)cc3)CC2)c1O,107.4*,-2.0,/,/,-2.3,0.0
CC(C)COc1cccc(C(=O)N(C)CC(=O)Nc2cccc3ccccc23)c1,14.4,/,/,/,/,-2.8
CC(=O)NCCc1nc2cc(NC(=O)COc3cccc(C)c3)ccc2n1C,-4.2,-3.2,/,/,-1.4,1.6
CN1CCCN(C(=O)CNC(=O)c2ccccc2Br)CC1,-25.4,/,/,/,/,2.6
COc1ccccc1C1C2=C(N=c3s/c(=C/c4cccc(OCC(=O)O)c4)c(=O)n31)c1ccccc1CC2 (centres undefined),64.9*,-5.2,-1.0,-0.1,-1.8,-0.4
Cc1nc2ccccc2c2c1C(=O)N(Cc1cccnc1)C2=O,-0.9,11.0*,1.8,1.3,-3.0,-1.7
CC1(c2ccc(OC(F)F)cc2)NC(=O)N(CC(=O)Nc2ccc3[nH]c(=O)[nH]c3c2)C1=O (centres undefined),-10.9,/,/,/,/,1.8
CNC(=S)N1N=C(c2cccs2)CC1c1ccc(F)cc1 (centres undefined),-16.6,0.0,/,/,-0.4,-0.3
CCOC(=O)C(NCc1ccccn1)(NC(=O)c1cccnc1)C(F)(F)F (centres undefined),61.0*,-4.2,-0.3,0.6,-3.3,-3.3
CCn1c(=O)c(C(=O)NNC(=O)c2ccccc2F)c(O)c2ccccc21,27.0,-3.2,/,/,-2.1,99.9*
Cc1c(C(c2ccc(N(C)C)cc2)c2c(C)n(C)n(-c3ccccc3)c2=O)c(=O)n(-c2ccccc2)n1C,53.6*,-3.0,-0.4,1.6,-2.6,-6.8
Cc1nnc(SCC(=O)c2cc(C)n(-c3ccc4c(c3)OCO4)c2C)s1,-39.4,-1.4,27.3*,16.8*,-2.1,62.9*
COc1ccc(-c2ccc(CN3C(C)C(=O)N(Cc4cn(CCC5OCCO5)nn4)CCS3(=O)=O)cc2)cc1 (centres undefined),0.6,/,/,/,/,0.2
CCCN1C=CC(=C/C=C(\C#N)C(=O)OCC)C=C1,/,0.5,19.2*,15.4*,-0.9,/
CC(=O)Nc1nc2c(ccc3ccccc32)s1,11.3,-2.5,/,/,-3.3,-1.1
COc1ccc(NC(=O)CN(C)C(=O)Cc2ccsc2)cc1,-7.9,0.9,/,/,5.0*,3.6
CCCNC(=O)[C@H]1N2C(=O)c3c(ccc(OC)c3OC)C2SC1(C)C (some centres undefined),9.3,-3.9,/,/,-2.1,1.1
CCOC(=O)N1CCC(NC(=O)c2ccc(CS(=O)c3cccc(Cl)c3)o2)CC1 (centres undefined),42.6,-7.3,/,/,-4.2,0.8
O=C(NCCC1CCCCN1S(=O)(=O)c1cccs1)C(=O)Nc1cccc(F)c1 (centres undefined),3.3,/,/,/,/,-0.1
Cc1ccccc1CNC(=O)c1ccccc1C,5.7,-2.4,-1.4,-0.4,-4.9,0.1
CSc1nc(C)c2c(n1)N(c1ccc(F)cc1)CC2,-4.2,-5.7,0.8,-0.2,-1.9,-0.3
O=C(Nc1ccc(N2CCOCC2)cc1)c1ccc(Br)o1,3.3,-2.4,/,/,-2.8,-1.3
O=C(/C=C/c1ccccc1)Nc1cccc(C(=O)NC2CC2)c1,11.7,/,/,/,/,-1.5
CCOC(=O)c1ccc(NC(=O)Cn2nnc(-c3ccccc3F)n2)cc1,-24.6,2.0,0.8,0.6,-0.3,1.7
CCn1cc(C(=O)OCC(=O)c2cc(C)n(-c3ccc(OC(F)F)cc3)c2C)c(=O)c2ccc(C)nc21,60.0*,0.3,0.5,0.5,-1.0,-2.5
Cc1c(Cl)cccc1NC(=S)NC1CCCC1,6.1,-1.5,/,/,-1.2,-0.6
CC(C)(C)NC(=O)C(c1ccccn1)N(C(=O)C1CSC(=O)C1)c1cccc(F)c1 (centres undefined),70.0*,-0.3,-0.4,1.1,-1.4,-1.0
CCOC(=O)c1c(N2C(=O)Nc3ccccc3N2O)n[nH]c1-c1cccc(Cl)c1,67.9*,1.0,0.2,-0.2,-1.1,-0.3
